Assays:
[1] = molecular target: T1, Phosphatidylinositol 4,5-bisphosphate 3-kinase catalytic subunit alpha isoform (Homo sapiens, UniProt P42336); assay: Inhibition of PI3Kalpha in human MCF7 cells assessed as reduction in AKT phosphorylation at 1 uM after 2 hrs by ELISA relative to control; type: cell-based
[2] = molecular target: T1, Phosphatidylinositol 4,5-bisphosphate 3-kinase catalytic subunit alpha isoform; assay: Inhibition of PI3Kalpha in human MCF7 cells assessed as reduction in AKT phosphorylation after 4 hrs by ADP-Glo assay; type: cell-based
Summary of the method: (§1)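 MCF-7 cells were incubated with compound for 4 h. Phosphorylation of Akt at S473 and of p70s6k at T389 was read by […], and IC50 was derived.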

[3] = molecular target: T2, Serine/threonine-protein kinase mTOR (Homo sapiens, UniProt P42345); assay: Inhibition of mTOR in human MCF7 cells assessed as reduction in P70S6K phosphorylation after 4 hrs by […] assay; type: cell-based; summary of the method: as §1
[4] = molecular target: T1, Phosphatidylinositol 4,5-bisphosphate 3-kinase catalytic subunit alpha isoform; assay: Inhibition of PI3Kalpha (unknown origin) using PIP2 as substrate measured after 30 mins by HTRF assay
PI3K p110 beta/p85 alpha = PI3K p110 beta/p85 alpha (Homo sapiens, UniProt P42338); assay: Inhibition of human PI3K p110beta/p85alpha using phosphatidylinositol 4,5-bisphosphate as substrate after 30 mins by HTRF assay; type: protein-complex assay
[5] = molecular target: PI3-kinase p110-delta/p85-alpha (Homo sapiens, UniProt O00329); assay: Inhibition of human PI3K p110delta/p85alpha using phosphatidylinositol 4,5-bisphosphate as substrate after 30 mins by HTRF assay; type: protein-complex assay
[6] = molecular target: Phosphatidylinositol 4,5-bisphosphate 3-kinase catalytic subunit gamma isoform (Homo sapiens, UniProt P48736); assay: Inhibition of human PI3K p120gamma using phosphatidylinositol 4,5-bisphosphate as substrate after 30 mins by HTRF assay
[7] = molecular target: T2, Serine/threonine-protein kinase mTOR; assay: Inhibition of mTOR (unknown origin) using ULight-4E-BP1(Thr37/46) peptide as substrate measured after 2 hrs by HTRF assay
[8] = Protein binding in human plasma; type: ADME, cell-free
[9] = Protein binding in rat plasma; type: ADME, cell-free
[10] = Protein binding in mouse plasma; type: ADME, cell-free
[11] = Clearance in mouse at 1 mg/kg, iv; type: ADME, organism-based; conditions: in vivo
Summary of the method: (§2)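 Mice were dosed intravenously at 1 mg/kg. The vehicle was either 10% DMSO/65% PEG400/25% H2O or 10% DMSO/80% PEG400/10% H2O, depending on the compound.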

[12] = Volume of distribution at steady state in mouse at 1 mg/kg, iv; type: ADME, organism-based; conditions: in vivo, read-out: Vdss; summary of the method: as §2
[13] = Half life in mouse at 1 mg/kg, iv; type: ADME, organism-based; conditions: in vivo; summary of the method: as §2
[14] = AUC (0 to last) in mouse at 1 mg/kg, iv; type: ADME, organism-based; design: dose 1 mg/kg, time 0 - last, route intravenous; conditions: in vivo; summary of the method: as §2
[15] = Cmax in mouse at 3 mg/kg, po; type: ADME, organism-based; design: dose 3 mg/kg, route oral; conditions: in vivo
Summary of the method: (§3)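 Single oral dose of 3 mg/kg to mice, given in 10% DMSO/65% PEG400/25% H2O or in 10% DMSO/80% PEG400/10% H2O depending on the compound. Plasma exposure was measured.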

[16] = Tmax in mouse at 3 mg/kg, po; type: ADME, organism-based; conditions: in vivo; summary of the method: as §3
[17] = AUC (0 to last) in mouse at 3 mg/kg, po; type: ADME, organism-based; design: dose 3 mg/kg, time 0 - last, route oral; conditions: in vivo; summary of the method: as §3
[18] = Oral bioavailability in mouse at 3 mg/kg; type: ADME, organism-based; conditions: in vivo; summary of the method: as §3
PC-3M = assay: Antitumor activity against human PC3M cells xenografted in Balb/c mouse assessed as tumor growth inhibition administered orally once daily for 21 days measured twice a week during compound dosing; type: functional, cell-based
Summary of the method: (§4)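 Nude mice bearing PC-3M tumors received 1, 3 or 10 mg/kg by oral gavage once daily for 21 days, with 10 mice per group.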

Mus musculus = assay: Toxicity in Balb/c mouse xenografted with human PC3M cells assessed as body weight loss at 1 to 10 mg/kg, po administered once daily for 21 days measured daily during compound dosing; type: organism-based; conditions: in vivo, 504 h; summary of the method: as §4

T1 sequence (P42336 whole entry, canonical isoform): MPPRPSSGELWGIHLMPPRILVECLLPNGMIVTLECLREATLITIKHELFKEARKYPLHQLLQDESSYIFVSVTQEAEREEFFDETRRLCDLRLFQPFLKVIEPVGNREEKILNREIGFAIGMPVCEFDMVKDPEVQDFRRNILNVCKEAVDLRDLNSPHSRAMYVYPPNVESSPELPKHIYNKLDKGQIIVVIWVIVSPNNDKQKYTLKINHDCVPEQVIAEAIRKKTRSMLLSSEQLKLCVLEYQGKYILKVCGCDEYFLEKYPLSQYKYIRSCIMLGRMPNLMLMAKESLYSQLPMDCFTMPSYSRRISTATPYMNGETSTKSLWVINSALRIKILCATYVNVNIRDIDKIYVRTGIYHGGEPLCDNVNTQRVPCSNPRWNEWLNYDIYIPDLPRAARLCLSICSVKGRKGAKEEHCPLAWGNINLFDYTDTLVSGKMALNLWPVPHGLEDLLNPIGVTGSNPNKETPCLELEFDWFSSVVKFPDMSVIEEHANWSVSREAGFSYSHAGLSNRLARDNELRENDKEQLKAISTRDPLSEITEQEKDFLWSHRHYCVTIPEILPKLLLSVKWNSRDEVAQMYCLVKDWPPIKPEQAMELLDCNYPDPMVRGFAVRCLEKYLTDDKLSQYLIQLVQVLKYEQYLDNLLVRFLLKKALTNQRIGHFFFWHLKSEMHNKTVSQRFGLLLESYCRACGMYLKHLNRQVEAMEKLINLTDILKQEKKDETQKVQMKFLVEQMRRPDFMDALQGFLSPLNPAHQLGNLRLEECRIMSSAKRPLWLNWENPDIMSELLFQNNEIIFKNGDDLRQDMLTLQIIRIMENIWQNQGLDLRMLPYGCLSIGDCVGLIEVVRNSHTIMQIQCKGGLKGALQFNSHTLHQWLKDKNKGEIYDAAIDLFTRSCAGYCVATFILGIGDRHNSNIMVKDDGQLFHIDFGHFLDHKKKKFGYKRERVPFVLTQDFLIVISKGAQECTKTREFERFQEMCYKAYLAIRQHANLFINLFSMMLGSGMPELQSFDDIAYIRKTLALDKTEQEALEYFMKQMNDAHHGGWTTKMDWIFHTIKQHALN
Sequence of Phosphatidylinositol 4,5-bisphosphate 3-kinase catalytic subunit gamma isoform (P48736 whole entry, canonical isoform): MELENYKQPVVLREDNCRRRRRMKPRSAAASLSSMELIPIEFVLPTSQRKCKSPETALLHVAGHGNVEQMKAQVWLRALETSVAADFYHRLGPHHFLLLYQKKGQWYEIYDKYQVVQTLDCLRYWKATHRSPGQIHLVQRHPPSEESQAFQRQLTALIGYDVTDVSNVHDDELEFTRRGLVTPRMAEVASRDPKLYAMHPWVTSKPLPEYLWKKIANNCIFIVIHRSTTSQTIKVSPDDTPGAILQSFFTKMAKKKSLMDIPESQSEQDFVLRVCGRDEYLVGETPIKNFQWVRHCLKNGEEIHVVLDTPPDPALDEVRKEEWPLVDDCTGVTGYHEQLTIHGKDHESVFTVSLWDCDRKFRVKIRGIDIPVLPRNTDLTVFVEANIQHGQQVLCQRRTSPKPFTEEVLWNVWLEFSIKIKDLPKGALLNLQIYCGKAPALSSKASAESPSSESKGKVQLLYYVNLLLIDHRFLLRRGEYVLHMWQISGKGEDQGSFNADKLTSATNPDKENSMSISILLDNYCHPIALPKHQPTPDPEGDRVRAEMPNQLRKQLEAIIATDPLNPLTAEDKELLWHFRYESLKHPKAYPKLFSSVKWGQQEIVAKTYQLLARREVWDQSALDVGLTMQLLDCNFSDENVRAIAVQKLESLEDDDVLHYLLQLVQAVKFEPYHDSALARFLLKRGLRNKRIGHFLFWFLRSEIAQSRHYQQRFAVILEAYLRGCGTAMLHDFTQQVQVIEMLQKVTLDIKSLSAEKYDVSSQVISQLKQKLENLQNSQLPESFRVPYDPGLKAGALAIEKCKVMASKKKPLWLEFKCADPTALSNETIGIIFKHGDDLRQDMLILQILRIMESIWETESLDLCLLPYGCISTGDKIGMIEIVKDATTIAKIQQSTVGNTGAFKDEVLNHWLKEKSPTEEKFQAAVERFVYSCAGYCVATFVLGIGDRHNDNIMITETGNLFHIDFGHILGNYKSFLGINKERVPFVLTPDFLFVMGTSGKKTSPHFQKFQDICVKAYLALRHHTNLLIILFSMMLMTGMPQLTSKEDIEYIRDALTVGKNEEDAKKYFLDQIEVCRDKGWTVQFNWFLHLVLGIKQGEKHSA
Sequence of PI3K p110 beta/p85 alpha (P27986 whole entry): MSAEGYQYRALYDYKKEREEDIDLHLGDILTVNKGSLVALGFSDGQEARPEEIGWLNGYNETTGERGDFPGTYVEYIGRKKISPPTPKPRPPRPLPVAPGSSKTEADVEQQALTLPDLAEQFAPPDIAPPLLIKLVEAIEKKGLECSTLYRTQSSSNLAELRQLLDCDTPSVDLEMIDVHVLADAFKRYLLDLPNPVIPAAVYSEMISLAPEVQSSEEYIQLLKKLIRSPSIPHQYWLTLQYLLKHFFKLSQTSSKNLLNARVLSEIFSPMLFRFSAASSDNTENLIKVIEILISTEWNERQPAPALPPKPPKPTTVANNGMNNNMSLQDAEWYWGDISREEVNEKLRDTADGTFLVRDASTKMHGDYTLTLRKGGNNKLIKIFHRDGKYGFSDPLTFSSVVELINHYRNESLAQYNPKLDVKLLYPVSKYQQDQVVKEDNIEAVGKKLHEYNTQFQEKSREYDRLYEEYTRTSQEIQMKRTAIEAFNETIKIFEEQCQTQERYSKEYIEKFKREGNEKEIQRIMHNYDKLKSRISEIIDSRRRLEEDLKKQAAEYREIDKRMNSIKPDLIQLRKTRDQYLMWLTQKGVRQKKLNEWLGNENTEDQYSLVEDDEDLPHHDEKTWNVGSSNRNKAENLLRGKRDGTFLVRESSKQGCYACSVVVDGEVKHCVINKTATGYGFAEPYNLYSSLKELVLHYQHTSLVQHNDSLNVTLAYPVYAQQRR
Sequence of PI3K p110 beta/p85 alpha (P42338 whole entry): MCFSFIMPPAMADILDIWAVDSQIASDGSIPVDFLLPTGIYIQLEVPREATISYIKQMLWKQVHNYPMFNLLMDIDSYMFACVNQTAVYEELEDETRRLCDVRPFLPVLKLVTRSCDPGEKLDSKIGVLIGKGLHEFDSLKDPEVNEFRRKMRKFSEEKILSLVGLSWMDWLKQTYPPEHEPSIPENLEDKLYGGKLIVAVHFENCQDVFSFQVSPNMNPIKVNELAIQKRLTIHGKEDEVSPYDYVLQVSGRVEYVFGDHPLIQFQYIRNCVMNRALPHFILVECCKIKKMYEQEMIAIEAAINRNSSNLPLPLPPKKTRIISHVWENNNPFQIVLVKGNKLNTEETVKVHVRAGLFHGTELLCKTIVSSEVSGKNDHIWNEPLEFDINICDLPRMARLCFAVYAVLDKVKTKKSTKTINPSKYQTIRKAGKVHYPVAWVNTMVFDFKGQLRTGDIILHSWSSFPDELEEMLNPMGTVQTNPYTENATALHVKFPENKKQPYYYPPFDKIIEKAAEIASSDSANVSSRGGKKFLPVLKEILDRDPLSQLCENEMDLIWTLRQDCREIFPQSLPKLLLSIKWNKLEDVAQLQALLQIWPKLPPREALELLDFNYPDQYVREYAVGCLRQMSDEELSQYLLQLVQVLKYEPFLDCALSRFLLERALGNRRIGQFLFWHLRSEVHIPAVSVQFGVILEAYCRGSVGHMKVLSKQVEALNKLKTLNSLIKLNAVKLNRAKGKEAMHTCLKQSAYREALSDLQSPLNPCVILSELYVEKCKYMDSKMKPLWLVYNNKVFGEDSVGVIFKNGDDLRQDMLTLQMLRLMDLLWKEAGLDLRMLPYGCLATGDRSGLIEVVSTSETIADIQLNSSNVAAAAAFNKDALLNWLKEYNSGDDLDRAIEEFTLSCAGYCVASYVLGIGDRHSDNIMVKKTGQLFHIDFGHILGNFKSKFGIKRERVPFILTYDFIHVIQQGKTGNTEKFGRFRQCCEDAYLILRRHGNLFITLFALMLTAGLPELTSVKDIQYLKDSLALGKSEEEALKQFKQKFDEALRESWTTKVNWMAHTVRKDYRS
Sequence of PI3-kinase p110-delta/p85-alpha (P27986 whole entry, canonical isoform): as the sequence (P27986 whole entry) above
Sequence of PI3-kinase p110-delta/p85-alpha (O00329 whole entry, canonical isoform): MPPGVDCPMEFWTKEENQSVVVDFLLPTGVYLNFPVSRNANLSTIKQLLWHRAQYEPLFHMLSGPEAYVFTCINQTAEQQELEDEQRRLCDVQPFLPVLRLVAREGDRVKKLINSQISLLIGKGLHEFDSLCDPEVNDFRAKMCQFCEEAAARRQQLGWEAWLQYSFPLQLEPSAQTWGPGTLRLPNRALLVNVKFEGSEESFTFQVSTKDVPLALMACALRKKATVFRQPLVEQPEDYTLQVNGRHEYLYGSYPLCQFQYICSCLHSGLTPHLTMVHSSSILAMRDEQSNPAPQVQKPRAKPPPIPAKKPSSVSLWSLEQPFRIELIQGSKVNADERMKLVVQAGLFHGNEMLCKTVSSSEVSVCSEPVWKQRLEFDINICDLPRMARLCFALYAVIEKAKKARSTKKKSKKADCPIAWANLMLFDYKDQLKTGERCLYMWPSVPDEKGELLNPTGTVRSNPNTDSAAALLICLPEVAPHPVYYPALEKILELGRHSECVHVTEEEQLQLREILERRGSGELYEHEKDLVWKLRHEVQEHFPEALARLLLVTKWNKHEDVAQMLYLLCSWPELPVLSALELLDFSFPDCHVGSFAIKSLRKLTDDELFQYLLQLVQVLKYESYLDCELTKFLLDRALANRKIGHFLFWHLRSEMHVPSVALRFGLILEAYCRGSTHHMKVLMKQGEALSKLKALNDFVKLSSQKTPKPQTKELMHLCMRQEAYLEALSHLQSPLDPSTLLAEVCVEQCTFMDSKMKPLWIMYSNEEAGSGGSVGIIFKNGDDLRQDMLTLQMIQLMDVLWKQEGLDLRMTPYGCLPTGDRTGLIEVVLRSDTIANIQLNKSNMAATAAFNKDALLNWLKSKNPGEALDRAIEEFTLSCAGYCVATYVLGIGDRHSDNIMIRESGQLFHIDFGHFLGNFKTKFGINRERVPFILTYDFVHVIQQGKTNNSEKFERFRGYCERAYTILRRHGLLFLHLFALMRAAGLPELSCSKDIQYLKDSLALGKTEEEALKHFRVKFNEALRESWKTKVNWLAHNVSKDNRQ

| SMILES | inhibition [1] | IC50 [2] | IC50 [3] | other results |
| --- | --- | --- | --- | --- |
| COc1ncc(-c2ccc3nncc(N4CCOCC4)c3c2)cc1NS(=O)(=O)c1ccc(F)cc1F | 75% |  |  |  |
| COc1ncc(-c2ccc3nccc(=O)n3c2)cc1NS(=O)(=O)c1cccc(F)c1 | 96% | 0.067 µM | 0.064 µM |  |
| O=c1ccnc2ccc(-c3cnc(Cl)c(NS(=O)(=O)c4ccccc4F)c3)cn12 | 91% | 0.0344 µM | > 0.4 µM |  |
| COc1ncc(-c2ccc3nccc(=O)n3c2)cc1NS(=O)(=O)C1CC1 | 76% |  |  |  |
| CCS(=O)(=O)Nc1cc(-c2ccc3nccc(=O)n3c2)cnc1OC | 53% |  |  |  |
| COc1ncc(-c2ccc3nccc(=O)n3c2)cc1NS(=O)(=O)c1ccc(C#N)cc1 | 94% | 0.0574 µM | 0.246 µM |  |
| COc1ncc(-c2ccc3nccc(=O)n3c2)cc1NS(=O)(=O)c1ccc(Cl)cc1 | 96% | 0.0488 µM | 0.223 µM |  |
| CCOc1ncc(-c2ccc3nccc(=O)n3c2)cc1NS(=O)(=O)c1ccccc1F | 60% |  |  |  |
| COc1ncc(-c2ccc3nccc(=O)n3c2)cc1NS(=O)(=O)c1ccccc1C | 94% | 0.0239 µM | 0.153 µM |  |
| COc1ncc(-c2ccc3nccc(=O)n3c2)cc1NS(=O)(=O)CC(F)(F)F | 78% |  |  |  |
| Cc1ncc(-c2ccc3nccc(=O)n3c2)cc1NS(=O)(=O)c1ccc(F)cc1 | 85% |  |  |  |
| COc1ncc(-c2ccc3nccc(=O)n3c2)cc1NS(=O)(=O)c1ccc(C(F)(F)F)cc1 | 94% | 0.0487 µM | 0.163 µM |  |
| COc1ccc(S(=O)(=O)Nc2cc(-c3ccc4nccc(=O)n4c3)cnc2OC)cc1 | 95% | 0.0541 µM | 0.138 µM |  |
| COc1ncc(-c2ccc3nccc(=O)n3c2)cc1NS(=O)(=O)c1ccccc1F | 94% | 0.141 µM | > 0.4 µM |  |
| Cc1ncc(-c2ccc3nccc(=O)n3c2)cc1NS(=O)(=O)c1ccccc1F | 82% |  |  |  |
| COc1ncc(-c2ccc3nccc(=O)n3c2)cc1NS(=O)(=O)c1ccccc1 | 95% | 0.0988 µM | 0.198 µM |  |
| CCc1ncc(-c2ccc3nccc(=O)n3c2)cc1NS(=O)(=O)c1ccccc1F | 81% |  |  |  |
| COc1ncc(-c2cnc3nccc(-c4cnn(C)c4)c3c2)cc1NS(=O)(=O)c1ccc(F)cc1F | 47% |  |  |  |
| COc1ncc(-c2ccc3nccc(=O)n3c2)cc1NS(=O)(=O)c1cc(F)cc(F)c1 | 98% | 0.0782 µM | 0.0772 µM |  |
| COc1ncc(-c2cc3c(N4CCNC(=O)C4)ncnc3cn2)cc1NS(=O)(=O)c1ccc(F)cc1F | 50% |  |  |  |
| COc1ncc(-c2ccc3nccc(=O)n3c2)cc1NS(=O)(=O)c1ccc(F)cc1 | 95% | 0.0807 µM | 0.106 µM |  |

Now from value to molecule, other results behind:

| inhibition [1] | IC50 [2] | IC50 [3] | SMILES | other results |
| --- | --- | --- | --- | --- |
| 81% |  |  | Cc1ncc(-c2ccc3nccc(=O)n3c2)cc1NS(=O)(=O)c1ccc(F)cc1F |  |
| 93% | 0.0116 µM | 0.0892 µM | COc1ncc(-c2ccc3ncc(Cl)c(=O)n3c2)cc1NS(=O)(=O)c1ccc(F)cc1F | IC50 [4]: 0.0034 µM; IC50 (PI3K p110 beta/p85 alpha): 0.034 µM; IC50 [5]: 0.016 µM; IC50 [6]: 0.001 µM; IC50 [7]: 0.0047 µM; fraction unbound [8]: < 0.01; fraction unbound [9]: < 0.01; fraction unbound [10]: 0.005; clearance [11]: 1.4 mL/min/kg; Vd [12]: 0.472 L/kg; half-life [13]: 3 h; AUC(0-t) [14]: 11900 ng·h/mL; Cmax [15]: 5450 ng/mL; Tmax [16]: 2.67 h; AUC(0-t) [17]: 38600 ng·h/mL; bioavailability [18]: 108%; TGI (PC-3M): Dose-dependent effect; Activity (Mus musculus): Non-Toxic |
| 86% |  |  | CCc1ncc(-c2ccc3nccc(=O)n3c2)cc1NS(=O)(=O)c1ccc(F)cc1F |  |
| 90% | 0.0279 µM | 0.119 µM | COc1ncc(-c2ccc3ncc(C)c(=O)n3c2)cc1NS(=O)(=O)c1ccc(F)cc1F |  |
| 29% |  |  | COc1ncc(-c2cn3c(=O)ccnc3cn2)cc1NS(=O)(=O)c1ccc(F)cc1F |  |
| 96% | 0.045 µM | 0.108 µM | COc1ncc(-c2ccc3nccc(=O)n3c2)cc1NS(=O)(=O)c1cc(F)ccc1F |  |
| 92% | 0.0328 µM | > 0.4 µM | O=c1ccnc2ccc(-c3cnc(Cl)c(NS(=O)(=O)c4ccc(F)cc4F)c3)cn12 |  |
| 63% |  |  | COc1ncc(-c2ccc3nccc(=O)n3n2)cc1NS(=O)(=O)c1ccc(F)cc1F |  |
| 76% |  |  | CCOc1cnc2ccc(-c3cnc(OC)c(NS(=O)(=O)c4ccc(F)cc4F)c3)cn2c1=O |  |
| 98% | 0.016 µM | 0.066 µM | COc1ncc(-c2ccc3nccc(=O)n3c2)cc1NS(=O)(=O)c1ccc(F)cc1F | IC50 [4]: 0.0031 µM; IC50 [7]: 0.0192 µM; fraction unbound [8]: 0.005; fraction unbound [9]: 0.008; fraction unbound [10]: 0.019; clearance [11]: 5.15 mL/min/kg; Vd [12]: 0.443 L/kg; half-life [13]: 1 h; AUC(0-t) [14]: 3280 ng·h/mL; Cmax [15]: 4080 ng/mL; Tmax [16]: 0.333 h; AUC(0-t) [17]: 13800 ng·h/mL; bioavailability [18]: 139% |

Source: ChEMBL document CHEMBL4251704, “Discovery of Pyridopyrimidinones as Potent and Orally Active Dual Inhibitors of PI3K/mTOR” (ACS Med Chem Lett, 2018)
